pIC50: −log10 of the molar value.
Experiments:
[1] = Inhibition of hedgehog signaling pathway in mouse Light2 cells in Shh conditioned medium by Gli-luciferase reporter gene assay; assay type: cell-based
Procedure, shortened: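 Light II cells (NIH-3T3 stably transfected with Gli-responsive firefly luciferase and Renilla expression vector) stimulated with ShhN conditioned medium. This medium was collected from ShhN-transfected HEK293 cells kept in 0.1% FBS. Firefly luciferase normalized to Renilla. IC50 given as mean ± SD (nM) from three separate experiments.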

Mus musculus = organism: Mus musculus; test: Inhibition of hedgehog signaling pathway in mouse Light2 cells in Shh conditioned medium at 1 uM by Gli-luciferase reporter gene assay relative to control; assay type: cell-based

| Compound | pIC50 ([1]; Mus musculus) | pIC50 [1] | inhibition (Mus musculus) [%] |
| --- | --- | --- | --- |
| Cn1ccc(S(=O)(=O)N2CCN3C(=O)c4cccc(NC(=O)C5CC5)c4OCC3C2)n1 (stereo not drawn) | < 6.00 |  | 58 |
| C[C@H](CO)N1CC2CCN(S(=O)(=O)c3ccc(Cl)cc3)CC2Oc2c(NC(=O)C3CC3)cccc2C1=O (stereo partly drawn) [listing 1 of 2 here] | < 6.00 |  |  |
| COc1ccc(CN2C[C@@H]3CN(S(=O)(=O)c4ccc(Cl)cc4)CC[C@@H]3Oc3c(NC(=O)C4CC4)cccc3C2=O)cc1 [listing 1 of 2 here] |  | 7.92 |  |
| COc1ccc(CN2C[C@@H]3CN(S(=O)(=O)c4ccc(Cl)cc4)CC[C@@H]3Oc3c(NC(=O)C4CC4)cccc3C2=O)cc1 [listing 2 of 2 here] |  |  | 117 |
| C[C@H](CO)N1CC2CCN(S(=O)(=O)c3ccc(Cl)cc3)CC2Oc2c(NC(=O)C3CC3)cccc2C1=O (stereo partly drawn) [listing 2 of 2 here] |  |  | 34 |
| O=C(Nc1cccc2c1O[C@H]1CN(S(=O)(=O)c3ccc(Cl)cc3)CC[C@H]1CN(CCO)C2=O)C1CC1 (racemic) | < 6.00 |  | 25 |
| COc1ccc(CN2C[C@@H]3CCN(S(C)(=O)=O)C[C@@H]3Oc3c(NC(=O)C4CC4)cccc3C2=O)cc1 (racemic) | < 6.00 |  | 45 |
| O=C(Nc1cccc2c1O[C@H]1CN(S(=O)(=O)c3ccc(Cl)cc3)CC[C@H]1CN(Cc1cccnc1)C2=O)C1CC1 (racemic) | < 6.00 |  | 28 |
| COc1ccc(CN2C[C@@H]3CCN(S(=O)(=O)C4CCCCC4)C[C@@H]3Oc3c(NC(=O)C4CC4)cccc3C2=O)cc1 (racemic) | < 6.00 |  | 42 |
| O=C(Nc1cccc2c1O[C@H]1CN(S(=O)(=O)c3ccc(Cl)cc3)CC[C@H]1CN(CCO)C2=O)C1CCCCC1 (racemic) | < 6.00 |  | 32 |
| COc1ccc(CN2C[C@@H]3CCN(S(=O)(=O)N4CCN(C)CC4)C[C@@H]3Oc3c(NC(=O)C4CC4)cccc3C2=O)cc1 (racemic) | < 6.00 |  | 45 |
| COc1ccc(CN2C[C@@H]3CCN(S(=O)(=O)c4ccc(OC)c(OC)c4)C[C@@H]3Oc3c(NC(=O)C4CC4)cccc3C2=O)cc1 (racemic) | < 6.00 |  | 54 |
| COc1ccc(CN2C[C@@H]3CN(S(=O)(=O)c4ccn(C)n4)CC[C@@H]3Oc3ccc(NC(=O)C4CC4)cc3CC2=O)cc1 (racemic) | < 6.00 |  |  |
| C[C@H](CO)N1CC2CCN(S(=O)(=O)c3ccc(Cl)cc3)CC2Oc2c(NC(=O)C3CC3)cccc2C1=O (single isomer, unassigned; (+)) |  |  | 40 |

Further lines, with some results ahead:

| pIC50 ([1]; Mus musculus) | pIC50 [1] | Compound | inhibition (Mus musculus) [%] |
| --- | --- | --- | --- |
| 6.32 |  | O=C(Nc1cccc2c1OCC1CN(S(=O)(=O)c3ccc(Cl)s3)CCN1C2=O)C1CC1 (stereo not drawn) | 80 |
| < 6.00 |  | O=C(Nc1cccc2c1OCC1CN(S(=O)(=O)c3ccc(Cl)cc3)CCN1C2=O)C1CC1 (stereo not drawn) | 35 |
| 6.70 |  | COc1ccc(CN2C[C@H]3CN(S(=O)(=O)c4ccc(Cl)cc4)CC[C@H]3Oc3c(NC(=O)C4CC4)cccc3C2=O)cc1 | 92 |
| 7.38 |  | COc1ccc(CN2C[C@@H]3CCN(S(=O)(=O)c4ccc(NC(C)=O)cc4)C[C@@H]3Oc3c(NC(=O)C4CC4)cccc3C2=O)cc1 (racemic) | 105 |
| 6.52 |  | COc1ccc(CN2C[C@@H]3CCN(S(=O)(=O)c4ccc(Cl)cc4)C[C@@H]3Oc3c(NC(=O)C4CC4)cccc3C2=O)cc1 (racemic) | 97 |
| 6.46 |  | CN1CCC(N2C[C@@H]3CCN(S(=O)(=O)c4ccc(Cl)cc4)C[C@@H]3Oc3c(NC(=O)C4CC4)cccc3C2=O)CC1 (racemic) | 61 |
| 6.78 |  | COc1ccc(CN2C[C@@H]3CCN(S(=O)(=O)c4ccc(Cl)s4)C[C@@H]3Oc3c(NC(=O)C4CC4)cccc3C2=O)cc1 (racemic) | 113 |
| 6.12 |  | COc1ccc(CN2C[C@@H]3CCN(S(=O)(=O)c4ccc(Cl)cc4Cl)C[C@@H]3Oc3c(NC(=O)C4CC4)cccc3C2=O)cc1 (racemic) | 102 |

Source: ChEMBL document CHEMBL4017514, “Discovery of Novel Macrocyclic Hedgehog Pathway Inhibitors Acting by Suppressing the Gli-Mediated Transcription” (J Med Chem, 2017)
